Laboratory results taken from ChEMBL document CHEMBL1158339, “Synthesis and anti-microbial screening of some Schiff bases of 3-amino-6,8-dibromo-2-phenylquinazolin-4(3H)-ones” (2009).
In brackets after ≈: the same amount, converted by molar mass.

Tests used:
Assay type in all cases: functional
[1] = test system: Pseudomonas aeruginosa; assay: Antibacterial activity against Pseudomonas aeruginosa ATCC 2853 after 24 hrs by agar streak dilution method; settings: ATCC 2853, 24 h
Summary of the method: (§1)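 Agar streak dilution MIC. Stock […] in dimethyl formamide. Graded quantities go into molten sterile nutrient agar, poured at 40–50 °C to 3–4 mm depth and left to solidify. Plates are streaked with about 10⁵ cfu/ml bacterial suspension and incubated 24 h at 37 °C. MIC is the lowest concentration with no visible growth.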

[2] = test system: Escherichia coli; assay: Antibacterial activity against Escherichia coli ATCC 25922 after 24 hrs by paper disk diffusion technique
Summary of the method: (§2)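 Paper disc diffusion. Nutrient agar autoclaved 120 °C, 30 min, then inoculated at 40–50 °C with 1 ml/100 ml of a 10⁵ cfu/ml suspension matched to McFarland standard and poured to 3–4 mm. Discs impregnated with compound in dimethyl formamide are laid on the solidified agar. Plates are held 1 h at room temperature, then 24 h at 37 °C.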

[3] = test system: Klebsiella pneumoniae; assay: Antibacterial activity against Klebsiella pneumoniae ATCC 11298 after 24 hrs by paper disk diffusion technique; summary of the method: as §2
[4] = test system: Staphylococcus epidermidis; assay: Antibacterial activity against Staphylococcus epidermidis ATCC 155 after 24 hrs by agar streak dilution method; settings: ATCC 155, 24 h; summary of the method: as §1
[5] = test system: Staphylococcus aureus; assay: Antibacterial activity against Staphylococcus aureus ATCC 9144 after 24 hrs by paper disk diffusion technique; summary of the method: as §2
[6] = test system: Pseudomonas aeruginosa; assay: Antibacterial activity against Pseudomonas aeruginosa ATCC 2853 after 24 hrs by paper disk diffusion technique; summary of the method: as §2
[7] = test system: Klebsiella pneumoniae; assay: Antibacterial activity against Klebsiella pneumoniae ATCC 11298 after 24 hrs by agar streak dilution method; settings: ATCC 11298, 24 h; summary of the method: as §1
[8] = test system: Bacillus cereus; assay: Antibacterial activity against Bacillus cereus ATCC 11778 after 24 hrs by paper disk diffusion technique; summary of the method: as §2
[9] = test system: Aspergillus fumigatus; assay: Antifungal activity against Aspergillus fumigatus ATCC 46645 after 48 hrs by agar streak dilution method; settings: ATCC 46645, 48 h
Summary of the method: as §1, with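 “Fungal agar” for “Agar”, “dilution.” for “dilution MIC.”, “Sabouraud dextrose” for “nutrient”, “inoculated” for “streaked”, “cfu/ml” for “cfu/ml bacterial”, “48” for “24”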

[10] = test system: Escherichia coli; assay: Antibacterial activity against Escherichia coli ATCC 25922 after 24 hrs by agar streak dilution method; settings: ATCC 25922, 24 h; summary of the method: as §1
[11] = test system: Micrococcus luteus; assay: Antibacterial activity against Micrococcus luteus ATCC 4698 after 24 hrs by paper disk diffusion technique; summary of the method: as §2
[12] = test system: Staphylococcus epidermidis; assay: Antibacterial activity against Staphylococcus epidermidis ATCC 155 after 24 hrs by paper disk diffusion technique; summary of the method: as §2
[13] = test system: Aspergillus niger; assay: Antifungal activity against Aspergillus niger ATCC 9029 after 48 hrs by agar streak dilution method; settings: ATCC 9029, 48 h
Summary of the method: as §1, with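 “Fungal agar” for “Agar”, “dilution.” for “dilution MIC.”, “Sabouraud dextrose” for “nutrient”, “inoculated” for “streaked”, “cfu/ml” for “cfu/ml bacterial”, “48” for “24”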

[14] = test system: Micrococcus luteus; assay: Antibacterial activity against Micrococcus luteus ATCC 4698 after 24 hrs by agar streak dilution method; settings: NCTC 2665, 24 h; summary of the method: as §1
[15] = test system: Staphylococcus aureus; assay: Antibacterial activity against Staphylococcus aureus ATCC 9144 after 24 hrs by agar streak dilution method; settings: ATCC 9144, 24 h; summary of the method: as §1
[16] = test system: Bacillus cereus; assay: Antibacterial activity against Bacillus cereus ATCC 11778 after 24 hrs by agar streak dilution method; settings: ATCC 11778, 24 h; summary of the method: as §1
[17] = test system: Aspergillus niger; assay: Antifungal activity against Aspergillus niger ATCC 9029 after 48 hrs by paper disk diffusion technique
Summary of the method: (§3)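 Fungal disc diffusion. Autoclaved (120 °C, 30 min) medium is inoculated at 40–50 °C with 1 ml/100 ml of a 10⁵ cfu/ml McFarland-matched suspension and poured to 3–4 mm. Compound-impregnated paper discs in dimethyl formamide are applied. Plates are held 1 h at room temperature, then incubated 48 h at 37 °C.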

[18] = test system: Aspergillus fumigatus; assay: Antifungal activity against Aspergillus fumigatus ATCC 46645 after 48 hrs by paper disk diffusion technique; summary of the method: as §3

SMILES	MIC [1]	MIC [4]	MIC [7]	MIC [9]	MIC [10]	MIC [13]	MIC [14]	MIC [15]	MIC [16]	inhibition zone (IZ) [2]	inhibition zone (IZ) [3]	inhibition zone (IZ) [5]	inhibition zone (IZ) [6]	inhibition zone (IZ) [8]	inhibition zone (IZ) [11]	inhibition zone (IZ) [12]	inhibition zone (IZ) [17]	inhibition zone (IZ) [18]
O=c1c2cc(Br)cc(Br)c2nc(-c2ccccc2)n1/N=C/c1ccc(O)cc1	22.6 µg/mL (≈ 45.3 µM)	20.9 µg/mL (≈ 41.9 µM)	19 µg/mL (≈ 38.1 µM)	10.7 µg/mL (≈ 21.4 µM)	21.8 µg/mL (≈ 43.7 µM)	9.1 µg/mL (≈ 18.2 µM)	17.2 µg/mL (≈ 34.5 µM)	17.3 µg/mL (≈ 34.7 µM)	19.3 µg/mL (≈ 38.7 µM)	23 mm	27 mm	24 mm	25 mm	21 mm	26 mm	22 mm	24 mm	21 mm
O=c1c2cc(Br)cc(Br)c2nc(-c2ccccc2)n1/N=C/c1ccc([N+](=O)[O-])cc1	34.2 µg/mL (≈ 64.8 µM)	21.8 µg/mL (≈ 41.3 µM)	35.7 µg/mL (≈ 67.6 µM)	10.9 µg/mL (≈ 20.6 µM)	30.2 µg/mL (≈ 57.2 µM)	14.4 µg/mL (≈ 27.3 µM)	27.4 µg/mL (≈ 51.9 µM)	22.4 µg/mL (≈ 42.4 µM)	32.8 µg/mL (≈ 62.1 µM)	23 mm	20 mm	22 mm	21 mm	20 mm	23 mm	22 mm	24 mm	25 mm
O=c1c2cc(Br)cc(Br)c2nc(-c2ccccc2)n1/N=C/c1cccc([N+](=O)[O-])c1	36.1 µg/mL (≈ 68.4 µM)	21.8 µg/mL (≈ 41.3 µM)	34.6 µg/mL (≈ 65.5 µM)	11.6 µg/mL (≈ 22 µM)	19.8 µg/mL (≈ 37.5 µM)	10.7 µg/mL (≈ 20.3 µM)	30.1 µg/mL (≈ 57 µM)	22.6 µg/mL (≈ 42.8 µM)	23.6 µg/mL (≈ 44.7 µM)	26 mm	21 mm	21 mm	19 mm	22 mm	23 mm	22 mm	25 mm	23 mm
O=c1c2cc(Br)cc(Br)c2nc(-c2ccccc2)n1/N=C/c1ccccc1O	37.2 µg/mL (≈ 74.5 µM)	21.3 µg/mL (≈ 42.7 µM)	24.3 µg/mL (≈ 48.7 µM)	13.6 µg/mL (≈ 27.2 µM)	20.4 µg/mL (≈ 40.9 µM)	12.2 µg/mL (≈ 24.4 µM)	28.2 µg/mL (≈ 56.5 µM)	21.8 µg/mL (≈ 43.7 µM)	19.9 µg/mL (≈ 39.9 µM)	22 mm	22 mm	20 mm	17 mm	21 mm	18 mm	24 mm	22 mm	23 mm

These reach a lower MIC [1]. Values come first.

MIC [1]	MIC [4]	MIC [7]	MIC [9]	MIC [10]	MIC [13]	MIC [14]	MIC [15]	MIC [16]	SMILES	inhibition zone (IZ) [2]	inhibition zone (IZ) [3]	inhibition zone (IZ) [5]	inhibition zone (IZ) [6]	inhibition zone (IZ) [8]	inhibition zone (IZ) [11]	inhibition zone (IZ) [12]	inhibition zone (IZ) [17]	inhibition zone (IZ) [18]
21.2 µg/mL (≈ 42.6 µM)	22.6 µg/mL (≈ 45.5 µM)	29.1 µg/mL (≈ 58.5 µM)	14.6 µg/mL (≈ 29.4 µM)	19.8 µg/mL (≈ 39.8 µM)	15.2 µg/mL (≈ 30.6 µM)	25.1 µg/mL (≈ 50.5 µM)	31.1 µg/mL (≈ 62.6 µM)	21.9 µg/mL (≈ 44 µM)	Cc1ccc(/C=N/n2c(-c3ccccc3)nc3c(Br)cc(Br)cc3c2=O)cc1	24 mm	19 mm	18 mm	22 mm	21 mm	23 mm	20 mm	22 mm	24 mm
19.3 µg/mL (≈ 33.7 µM)	19.1 µg/mL (≈ 33.3 µM)	16.7 µg/mL (≈ 29.1 µM)	10.1 µg/mL (≈ 17.6 µM)	18.2 µg/mL (≈ 31.7 µM)	8.6 µg/mL (≈ 15 µM)	18.8 µg/mL (≈ 32.8 µM)	18.9 µg/mL (≈ 33 µM)	21.7 µg/mL (≈ 37.9 µM)	COc1cc(/C=N/n2c(-c3ccccc3)nc3c(Br)cc(Br)cc3c2=O)cc(OC)c1OC	27 mm	28 mm	26 mm	24 mm	23 mm	24 mm	25 mm	26 mm	24 mm
